The values that follow come from PMC8519014 (Journal of pharmaceutical and biomedical analysis, 2017).

Counter-ions that a name gives are not always drawn.

A short description of this data set: Mice pharmacokinetic study after oral administration of a mixture of 11 TKIs. To be noted: for concentration at 15 min / concentration at 30 min / concentration at 45 min / concentration at 60 min / concentration at 120 min / concentration at 240 min / AUC(0-t) / Cmax / Tmax: 1 mg/kg; for Tmax: oral gavage 1 mg/kg each as a mixture of 11 TKIs, FVB wild-type mice, blood, n = 4. It counts as in vivo, FVB wild-type mice. Put shortly:
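Male FVB mice (25–30 g, 10–12 weeks) fasted overnight with water, then oral gavage of an 11-TKI cassette in oral suspension vehicle (0.06 mg/ml each), 1 mg/kg. Tail-tip blood (~15 μl, heparinized) taken at 15–1440 min (nine points). Quantified by UHPLC BEH C18–ESI triple-quadrupole MS/MS against blank-blood calibrants (acetonitrile/testosterone IS precipitation). Non-compartmental parameters, n = 4.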

[1] abbreviates: male, FVB wild-type, mouse, whole blood, po.
The mark [2] stands for this setting: male, FVB wild-type, mouse, whole blood, po, Tmax.

Consider `CN(C)C/C=C/C(=O)Nc1cc2c(Nc3ccc(F)c(Cl)c3)ncnc2cc1O[C@H]1CCOC1` [Afatinib, afatinib], for which the “Detection in blood after oral dosing” value (oral 1 mg/kg as mixture of 11 TKIs, mice) is on record as “not detected”.

For the compound `CS(=O)(=O)CCNCc1ccc(-c2ccc3ncnc(Nc4ccc(OCc5cccc(F)c5)c(Cl)c4)c3c2)o1` [Lapatinib, lapatinib], under setting [1], the concentration at 15 min turned out to be 8.8 ± 12.7 ng/mL, the concentration at 30 min amounted to 16.3 ± 28.2 ng/mL, the concentration at 45 min is 21.4 ± 25.6 ng/mL and the concentration at 60 min came to 21.2 ± 25.7 ng/mL. Moreover, under setting [1], the concentration at 120 min was found to be 20.1 ± 28.2 ng/mL and the concentration at 240 min amounted to 18.1 ± 25.4 ng/mL.

With `Cc1ccc(Nc2nccc(N(C)c3ccc4c(C)n(C)nc4c3)n2)cc1S(N)(=O)=O` [Pazopanib, pazopanib hydrochloride], the Tmax was 1.62 ± 1.11 h. Also, under setting [1], the AUC(0-t) is 4150 ng·h/mL and the Cmax turned out to be 717 ± 206 ng/mL. Also, the Tmax under setting [2] was roughly 1.62 h. Also, the “Systemic exposure (AUC) relative to sorafenib” value (pazopanib AUC versus sorafenib AUC, oral 1 mg/kg as mixture of 11 TKIs, mice) was 7.5 times.

In the case of `C#Cc1cccc(Nc2ncnc3cc(OCCOC)c(OCCOC)cc23)c1` [Erlotinib, erlotinib hydrochloride], under setting [1], the Cmax is 147 ± 62.2 ng/mL, the concentration at 15 min worked out at 147 ± 62.2 ng/mL, the concentration at 30 min was 124 ± 45 ng/mL and the concentration at 45 min came to 120 ± 97.6 ng/mL. Under setting [1], the concentration at 60 min amounted to 87.6 ± 87.6 ng/mL, the concentration at 120 min was 23 ± 37.7 ng/mL and the concentration at 240 min is 14.4 ± 24.9 ng/mL. Further, the Tmax under setting [2] was 0.25 h.

Turning to `CNC(=O)c1cc(Oc2ccc(NC(=O)Nc3ccc(Cl)c(C(F)(F)F)c3)cc2)ccn1` [Sorafenib, sorafenib tosylate], under setting [1], the AUC(0-t) is 558 ng·h/mL and the Cmax turned out to be 154 ± 30.4 ng/mL. The Tmax under setting [2] is 1 h.

In the case of `Cc1cn(-c2cc(NC(=O)c3ccc(C)c(Nc4nccc(-c5cccnc5)n4)c3)cc(C(F)(F)F)c2)cn1` [Nilotinib, nilotinib], under setting [1], the concentration at 15 min is 62.1 ± 32.8 ng/mL, the concentration at 30 min turned out to be 59.1 ± 31.4 ng/mL, the concentration at 45 min is 69 ± 37.2 ng/mL and the concentration at 60 min was 68.8 ± 26.8 ng/mL. In addition, under setting [1], the concentration at 120 min was 67.3 ± 64.3 ng/mL and the concentration at 240 min was 34.6 ± 33.1 ng/mL.

Consider `CCN(CC)CCNC(=O)c1c(C)[nH]c(/C=C2\C(=O)Nc3ccc(F)cc32)c1C` [Sunitinib, sunitinib malate], for which, under setting [1], the concentration at 15 min came out at 9.4 ± 12.1 ng/mL, the concentration at 30 min worked out at 18.4 ± 10.6 ng/mL, the concentration at 45 min turned out to be 22.8 ± 18.9 ng/mL and the concentration at 60 min is 12.7 ± 20 ng/mL. Also, the concentration at 120 min under setting [1] stood at 14.7 ± 15.8 ng/mL.

With `Cc1nc(Nc2ncc(C(=O)Nc3c(C)cccc3Cl)s2)cc(N2CCN(CCO)CC2)n1` [Dasatinib, dasatinib], under setting [1], the concentration at 15 min was determined as 9.1 ± 18.2 ng/mL, the concentration at 30 min was determined as 21.5 ± 19.2 ng/mL, the concentration at 45 min amounted to 34.3 ± 41.6 ng/mL and the concentration at 60 min was 24.8 ± 49.7 ng/mL. Moreover, under setting [1], the concentration at 120 min was 18.4 ± 23.1 ng/mL and the concentration at 240 min was determined as 10.1 ± 20.2 ng/mL.

Turning to `COc1cc2ncnc(Nc3ccc(F)c(Cl)c3)c2cc1OCCCN1CCOCC1` [Gefitinib, gefitinib], under setting [1], the concentration at 15 min was found to be 24.7 ± 22 ng/mL, the concentration at 30 min stood at 32.4 ± 28.1 ng/mL, the concentration at 45 min turned out to be 36.7 ± 41.5 ng/mL and the concentration at 60 min stood at 33.2 ± 42.7 ng/mL. Moreover, under setting [1], the concentration at 120 min stood at 21.8 ± 25.5 ng/mL and the concentration at 240 min was determined as 32.7 ± 26.3 ng/mL.

As for `CNC(=O)c1ccccc1Sc1ccc2c(/C=C/c3ccccn3)n[nH]c2c1` [Axitinib, axitinib], under setting [1], the concentration at 15 min is 51.7 ± 40 ng/mL, the concentration at 30 min was 42.7 ± 19.3 ng/mL, the concentration at 45 min is 46.1 ± 39.6 ng/mL and the concentration at 60 min was 34.2 ± 37.3 ng/mL. Also, under setting [1], the concentration at 120 min was determined as 11.1 ± 16.4 ng/mL and the concentration at 240 min was 4.8 ± 26.8 ng/mL.

With `Cc1ccc(NC(=O)c2ccc(CN3CCN(C)CC3)cc2)cc1Nc1nccc(-c2cccnc2)n1` [Imatinib], under setting [1], the concentration at 15 min was found to be 53.1 ± 20.1 ng/mL, the concentration at 30 min is 55.7 ± 28.6 ng/mL, the concentration at 45 min was 68.8 ± 63.8 ng/mL and the concentration at 60 min was found to be 48.1 ± 56.9 ng/mL. Further, under setting [1], the concentration at 120 min came to 19.9 ± 19 ng/mL and the concentration at 240 min was 11.1 ± 19.2 ng/mL.

What is called AUC(0-t) is the area under the concentration-time curve up to a stated or last time point. Usually Cmax stands for the maximum level reached in the sampled fluid or tissue. The term Tmax denotes the time at which the peak concentration occurs.
